Reference: ChEMBL document CHEMBL5321236, “Fluoro-labelled sp2-iminoglycolipids with immunomodulatory properties” (Eur J Med Chem, 2023)
Active and inactive are the calls of the source. No cut-off for these calls is given here.

Key:
A549 = test: Growth inhibition of human A549 cells measured after 48 hrs by SRB colorimetric assay; format: functional
Summary of the method: (§1)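 NCI-based protocol with sulforhodamine B read-out. Seeded 2500 (A549, HBL-100, HeLa, SW1573), 5000 (T-47D, WiDr, SW1573/P-gp) or 7000 (BJ-hTERT) cells/well. Exposed 48 h to serial decimal dilutions, 0.001–100 μM, from 40 mM DMSO stock. GI50 by NCI formulas; mean of three or more experiments ± SD.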

SW1573 [1] = test: Growth inhibition of human SW1573 cells measured after 48 hrs by SRB colorimetric assay; format: functional; summary of the method: as §1
WiDr = test: Growth inhibition of human WiDr cells measured after 48 hrs by SRB colorimetric assay; format: functional; summary of the method: as §1
hTERT-BJ = test: Growth inhibition of human hTERT-BJ cells measured after 48 hrs by SRB colorimetric assay; format: functional
Summary of the method: as §1, with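 “read-out. Cells grown in RPMI 1640 with 5% FBS and 1 mM glutamine at 37 °C, 5% CO₂.” for “read-out.”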

[2] = Resistance factor, ratio of GI50 for growth inhibition of human SW1573 cells overexpressing P-glycoprotein measured after 48 hrs in presence of verapamil to GI50 for growth inhibition of human SW1573 cells measured after 48 hrs in presence of verapamil; format: functional
Summary of the method: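 SW1573 parental and P-gp-overexpressing cells given 48 h exposure to serial dilutions (0.001–100 μM) in medium containing verapamil at a final 10 μM as P-gp transport inhibitor. SRB read-out, GI50 by NCI formulas. Resistance factor taken as GI50 in SW1573/P-gp divided by GI50 in SW1573.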

HeLa [3] = test: Inhibition of colony formation in human HeLa cells assessed as reduction in number of colonies at one third of GI50 concentration measured after 7 days by crystal violet staining based analysis; format: functional, cell-based; settings: time 7.0 day
Summary of the method: (§2)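 HeLa and SW1573 seeded at 400 cells/well, dosed next day at GI50/3 and GI50 for the given line. Exposed seven days, fixed in methanol, stained with 0.5% w/v crystal violet. Colonies counted by automatic image segmentation.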

SW1573 [4] = test: Inhibition of colony formation in human SW1573 cells assessed as reduction in number of colonies at GI50 concentration measured after 7 days by crystal violet staining based analysis; format: functional, cell-based; settings: time 7.0 day; summary of the method: as §2
SW1573 [5] = test: Inhibition of colony formation in human SW1573 cells assessed as reduction in number of colonies at one third of GI50 concentration measured after 7 days by crystal violet staining based analysis; format: functional, cell-based; settings: time 7.0 day; summary of the method: as §2
SW1573 [6] = test: Induction of morphological changes in human SW1573 cells assessed as increase in average dry mass density at 20 uM measured after 15 hrs by imaging based analysis; format: functional, cell-based
Summary of the method: (§3)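 HeLa and SW1573 seeded at 100,000 cells/dish. After 24 h, medium switched to phenol-red-free RPMI 1640 and 20 μM added. Label-free holotomographic 3D live imaging of a 236 × 236 μm field, 10–20 cells initially, every 3 min for 15 h. Average dry mass density measured per cell at each cycle; morphology scored against untreated cells.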

SW1573 [7] = test: Induction of morphological changes in human SW1573 cells assessed as decrease in cell volume at 20 uM measured after 5 hrs by microscopy based analysis; format: functional; summary of the method: as §3
SW1573 [8] = test: Induction of morphological changes in human SW1573 cells assessed as formation of apoptotic bodies at 20 uM measured after 5 hrs by microscopy based analysis; format: functional, cell-based; summary of the method: as §3
HeLa [9] = test: Induction of morphological changes in human HeLa cells assessed as release of cellular content at 20 uM measured after 12 hrs by imaging based analysis; format: functional, cell-based; summary of the method: as §3
HeLa [10] = test: Induction of morphological changes in human HeLa cells assessed as signal transition to necrotic stage at 20 uM measured after 12 hrs by imaging based analysis; format: functional, cell-based; summary of the method: as §3
HeLa [11] = test: Induction of morphological changes in human HeLa cells assessed as production of filmy bubbles at 20 uM measured after 12 hrs by imaging based analysis; format: functional, cell-based; summary of the method: as §3
[12] = molecular target: Mitogen-activated protein kinase 14 (Mus musculus) (UniProt P47811); test: Inhibition of LPS-stimulated p38 alpha phosphorylation in mouse BV-2 cells at 10 uM measured after 15 to 90 mins by Western blot analysis; format: cell-based; settings: time 15-90 min
Sequence of Mitogen-activated protein kinase 14 (Mus musculus) (P47811 whole entry): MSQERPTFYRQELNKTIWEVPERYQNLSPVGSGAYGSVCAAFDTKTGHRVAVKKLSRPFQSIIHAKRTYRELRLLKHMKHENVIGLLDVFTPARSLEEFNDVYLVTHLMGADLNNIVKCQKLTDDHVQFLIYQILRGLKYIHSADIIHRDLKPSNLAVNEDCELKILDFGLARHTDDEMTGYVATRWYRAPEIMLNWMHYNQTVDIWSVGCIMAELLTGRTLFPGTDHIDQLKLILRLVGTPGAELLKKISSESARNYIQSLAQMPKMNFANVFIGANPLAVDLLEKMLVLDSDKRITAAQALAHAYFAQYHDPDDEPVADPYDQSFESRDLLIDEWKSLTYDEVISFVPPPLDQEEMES
Summary of the method: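 Bv.2 cells exposed with or without LPS for 15–90 min. Protein extracts run on SDS-PAGE, blotted to PVDF, probed with anti-phospho-p38α MAPK and anti-total p38α MAPK (1:1000), ECL detection. Quantified by densitometry, mean ± SEM, n = 3.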

HeLa [13] = test: Induction of morphological changes in human HeLa cells at 20 uM measured after 12 hrs by imaging based analysis
HeLa [14] = test: Induction of morphological changes in human HeLa cells assessed as increase in cell shrinkage at 20 uM measured after 12 hrs by imaging based analysis
BV-2 = test: Protection against LPS induced inflammation in mouse BV-2 cells assessed as decrease in Tnf-alpha mRNA expression at 10 uM incubated for 24 hrs with LPS stimulation by qRT-PCR analysis

CCCCCCCCCCCCS(=O)(=O)[C@@H]1[C@H](F)[C@@H](O)[C@H](O)[C@H]2COC(=O)N21
GI50 (A549): 4.6 µM
GI50 (SW1573 [1]): 9.1 µM
GI50 (WiDr): 20 µM
GI50 (hTERT-BJ): 32 µM
RatioGI50 [2]: 0.7
inhibition (HeLa [3]): Active
inhibition (SW1573 [4]): Active
inhibition (SW1573 [5]): Active
Activity (SW1573 [6]): Active
Activity (SW1573 [7]): Active
Activity (SW1573 [8]): Active
Activity (HeLa [9]): Active
Activity (HeLa [10]): Active
Activity (HeLa [11]): Active
inhibition [12]: inactive
Activity (HeLa [13]): Active
Activity (HeLa [14]): Active
Activity (BV-2): Active
